Assay outcomes deposited in PubChem by several laboratories.
CRFBP-R2 block: antagonists of CRF-binding protein/CRF-R2 receptor complex; inhibition, % at 11.8 µM; HEK293 CRF-R2/CRF-BP, CRF-induced calcium fluorescence; AID 588475; hit rate 0.59% among 350,000;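 active = inhibition of the ligand-induced calcium signal above about 50% at the single tested concentration, limit read from the data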
CRFBP-R2 agonist: CRF-BP/CRF-R2 complex agonism | hit rate 0.46% among 350,000 | activation, % at 13.2 µM | AID 588473 | HEK293 CRF-R2/CRF-BP, calcium dye fluorescence (FLIPR); percent of saturating CRF peptide response;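 active = activation of at least 50%, plus an integration ratio under a set limit after plate pattern correction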
Tn7 DDE FP: disrupts Tn7 cyclic peptide binding to fibrin D-Dimer-E complex. P02675. FP displacement of FITC-Tn7 peptide from fibrin DD(E); 0% = median of compound wells per plate. inhibition, % at 8.3 µM. hit rate 0.13% among 370,000;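 active = inhibition above the mean of compounds falling within the control limits plus 3 SD of them, cut at about 14% in these data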
Target sequence (P02675 whole entry, looked up): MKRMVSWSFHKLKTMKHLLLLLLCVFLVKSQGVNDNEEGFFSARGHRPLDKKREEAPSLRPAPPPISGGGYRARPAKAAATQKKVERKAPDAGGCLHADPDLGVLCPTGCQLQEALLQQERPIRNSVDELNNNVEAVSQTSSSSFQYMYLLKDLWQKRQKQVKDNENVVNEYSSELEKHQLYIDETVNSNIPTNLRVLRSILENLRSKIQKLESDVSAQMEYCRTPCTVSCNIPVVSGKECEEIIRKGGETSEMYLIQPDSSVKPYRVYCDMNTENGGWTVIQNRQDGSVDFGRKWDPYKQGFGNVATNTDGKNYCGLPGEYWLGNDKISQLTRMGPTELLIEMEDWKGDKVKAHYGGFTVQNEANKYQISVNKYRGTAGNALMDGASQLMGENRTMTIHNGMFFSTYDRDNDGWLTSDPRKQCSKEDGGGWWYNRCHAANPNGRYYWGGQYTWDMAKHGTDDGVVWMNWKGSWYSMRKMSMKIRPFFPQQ
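Also added: labelled Tn7 tracer, 0.1 µM; Assay system: human fibrin DD(E) protein; Amount: 2 µM fibrin DD(E); Schedule: 10 min compound pre-incubation, 3 h probe incubation at room temperature; Repeats: one replicate per compound; Read-out basis: percent inhibition; Measured by: fluorescence polarization of the labelled Tn7 tracer.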
DDE Tn6 FP inh: disrupts Tn6 cyclic peptide binding to fibrin D-Dimer-E complex; P02675; Fibrin DD(E) TRITC-Tn6 fluorescence polarization displacement; inhibition, % at 8.3 µM; hit rate 0.21% among 370,000;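 active = inhibition above a per-campaign cutoff: mean of compounds within control limits plus 3 SD, cut at about 15% in these data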
Hits are given with their value; – = inactive; · = no result shown. Sampled rows, rich in hits. Any-hit rate of the full collection: about 1.2%.

SMILES | CRFBP-R2 block | CRFBP-R2 agonist | Tn7 DDE FP | DDE Tn6 FP inh
COc1ccc2c3c([nH]c2c1)[C@]1(CCNC=O)Nc2ccccc2C1=NCC3 | · | · | – | –
O=S(=O)(c1ccccc1)N1N=C(c2cccs2)CC1c1cccc(O)c1 (stereo not drawn) | – | – | – | –
O=C(O)CSc1c(-c2ccccc2)c2cc(Cl)ccc2[nH]c1=O | – | – | – | –
CC[C@@H](C(=O)[C@@H](C)[C@@H](O)[C@H](C)CCc1ccc(C)c(O)c1C(=O)O)[C@H]1O[C@](CC)([C@H]2CC[C@](O)(CC)[C@H](C)O2)C[C@@H]1C | – | 118 | – | –
COc1cc(NC(=O)CSc2nc3c(C)ccc(C)c3cc2C)c(C(=O)O)cc1OC | 99 | – | – | –
CC(C)c1cc(NC(=O)c2ccccc2)cc(C(C)C)c1O | 82 | – | – | –
COc1ccc2c(c1)CNC2CS(=O)(=O)NCCc1ccccc1 (stereo not drawn) | · | · | – | –
C=CCn1c(O)c(C(CC)=Nc2ccccc2NC(=O)CC)c(=O)[nH]c1=O | 76 | – | – | –
COc1cc(C[C@@H](C)[C@@H](C)Cc2ccc(O)c(OC)c2)ccc1O | – | – | – | –
CCc1cccc(CC)c1NC(=O)COC(=O)CC1c2ccccc2CCN1S(=O)(=O)c1ccc(F)cc1 (stereo not drawn) | – | – | – | –
CCCCc1nnc2c(N(C)S(=O)(=O)c3ccccc3)nc3ccccc3n12 | 59 | – | – | –
COc1ccc(-n2c(O)c(/C=N/NS(=O)(=O)c3ccc(C)cc3)c3ccccc3c2=O)cc1OC | – | 101 | – | –
CCOC(=O)c1c(NC(=O)C(=O)N/N=C/c2ccc(O)c(OC)c2)sc2c1CCCCC2 | 55 | – | – | –
COc1cccc(CN(C)C(=O)c2cccc(S(=O)(=O)N3CCN(c4ccccc4)CC3)c2)c1OC | 117 | – | – | –
NC(=O)c1nsc(C(=O)N(c2ccc(F)cc2)C(C(=O)NCC2CCCO2)c2ccc3ncccc3c2)c1N (stereo not drawn) | – | – | – | –
Cc1nc2cc(C(=O)O)ccc2n1-c1ccc(F)cc1F | – | – | – | –
COc1ccc(N2CCN(C(=O)C3CCN(S(=O)(=O)c4ccccc4)CC3)CC2)cc1 | – | – | – | –
COc1ccc(N2CCN(C3CCCN(Cc4cccc(C(C)=O)c4)C3)CC2)cc1 (stereo not drawn) | – | – | – | –
O=C(Nc1nnc(-c2ccccc2Cl)o1)c1nc2ccccc2s1 | – | 140 | – | –
c1ccc(-c2noc(CN3CCN(c4cnccn4)CC3)n2)cc1 | 74 | – | – | –
Nc1cc2c3c(cccc3c1)C(=O)N(CCN1CCCC1)C2=O | – | 66 | – | –
O=C(NCc1nnnn1-c1ccc(Cl)cc1)C1CC(=O)N(c2ccc(F)cc2)C1 (stereo not drawn) | – | – | – | –
CN(C)CCCN1C(=O)C(O)=C(C(=O)c2cc3ccccc3o2)C1c1ccccc1 (stereo not drawn) | – | – | – | –
COc1ccc(CC(=O)NC(=S)Nc2cccc(C)c2)cc1 | – | 58 | – | –
Cc1ccc(S(=O)(=O)n2ccc(-c3c(-c4ccc(F)cc4)noc3C)n2)cc1 | · | · | – | –
SMILES | CRFBP-R2 block | CRFBP-R2 agonist | Tn7 DDE FP | DDE Tn6 FP inh
C/C(=N/O)c1ccccn1 | – | – | – | –
N#C/C(=C\c1cccn1-c1ccccc1)C(=O)NC1CCCCC1 | 127 | – | – | –
O=c1cc(Cc2ccc([N+](=O)[O-])cc2)[nH]c(=O)[nH]1 | 57 | – | – | –
Cc1nn(CCc2nn[nH]n2)c2nc(-c3ccc(C4CCCCC4)cc3)cc(C(F)(F)F)c12 | 87 | – | – | –
C=CCOC(=O)C1=C(C)N=c2sc(=C3C(=O)N(CC(=O)O)c4ccccc43)c(=O)n2C1c1ccc(OC)cc1 (stereo not drawn) | · | · | – | –
COc1ccc(-c2csc(NC(=O)CSc3nc(SC)ns3)n2)cc1 | 85 | – | – | –
COc1ccc(C2(C)NC(=O)N(CC(=O)Nc3cccnc3Cl)C2=O)cc1 (stereo not drawn) | – | – | – | –
COc1ccccc1-c1nnc(Nc2nc3c(OC)cccc3s2)o1 | 53 | – | – | –
Nc1nc2ncccc2cc1C(=O)NCCc1cccs1 | · | · | – | –
O=C(NC(=S)NNC(=O)c1cccs1)c1ccc(Br)o1 | – | 71 | – | –
COc1ccccc1-c1sc2ccccc2c1-c1ccc(O)cc1 | – | – | – | –
O=C(O)c1ccc(-c2nc(-c3ccc(Cl)cc3Cl)cs2)cc1 | 67 | – | – | –
CCOC(=O)Nc1ccc(Oc2ccccc2)cc1 | 57 | – | – | –
O=C(Nc1ccccc1C(=O)Nc1nnc(C(F)(F)F)s1)c1ccccc1Cl | 50 | – | – | –
CC1=CC(=C(C#N)c2nc3ccccc3s2)C=C(C)N1c1ccc(F)cc1 | – | – | – | –
O=c1c(O)c(-c2ccccc2)oc2ccccc12 | – | – | – | –
COCCCNc1c2c3c(cccc3[nH]c1=O)C(=O)c1ccccc1-2 | – | 204 | – | 86
O=S1(=O)C=CCN1Cc1cn(Cc2ccccc2)nn1 | · | · | – | –
COc1ccccc1N1C(C)=CC(=C(C#N)c2nc3ccccc3s2)C=C1C | – | 109 | – | –
Cc1cc(C(=O)NNc2cc(Cl)ccc2Cl)no1 | – | – | – | –
Cc1ccc(Cl)cc1NC(=O)COC(=O)CSc1ccccc1 | – | – | – | –
CC1=[N+](C)c2c(ccc3cccnc23)C1(C)C | – | – | – | 153
CC(=O)c1cn(Cc2ccccc2)c(=O)n(Cc2ccc(F)cc2)c1=O | – | – | – | –
C=CC[C@@]1(c2ccccc2)Oc2ccccc2-c2nc3ccccc3nc21 | · | · | – | –
O=C(NC1CCN(S(=O)(=O)c2ccccc2C(F)(F)F)CC1)c1ccco1 | – | – | – | –
SMILES | CRFBP-R2 block | CRFBP-R2 agonist | Tn7 DDE FP | DDE Tn6 FP inh
CSC1=NSC2=NC(=O)/C(=C\c3coc4ccccc4c3=O)C(=N)N12 | – | 197 | – | –
Cc1cccc(C(=O)NC(=S)NNC(=O)c2ccccc2Cl)c1 | – | 152 | – | –
O=C(NCCc1ccccc1)OCc1cn(Cc2ccccc2C(F)(F)F)nn1 | · | · | – | –
COc1ccc(-n2c(O)c(/C=N/NS(=O)(=O)c3cc(C)ccc3C)c3ccccc3c2=O)cc1OC | – | 111 | – | –
CC[C@@]1(O)C(=O)OCc2c1cc1n(c2=O)Cc2cc3c(N)cccc3nc2-1 | – | – | – | –
CCCNc1c(NS(=O)(=O)c2ccc(Br)cc2)c(=O)oc2ccccc12 | – | – | – | –
O=c1nc(N/N=C/C=C/c2ccccc2)cn[nH]1 | 98 | – | – | –
CC(C)Cn1cnc2c(SCc3ccccc3)nc(N)nc21 | 68 | – | – | –
Cc1ccc(S(=O)(=O)N2CCCC2C(c2ccccc2O)c2cn(C)c3ccccc23)cc1 (stereo not drawn) | · | · | – | –
